How the values were obtained:
5-HT7R [1] = target: T1, 5-HT7R (Homo sapiens, UniProt P34969); assay type: cell-based; conditions: 10 µM ligand, 2 to 60 min, Western blot
In short: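 HEK-293 cells stably expressing h5-HT7R were exposed to 10 µM ligand for 2 to 60 min, or to rising concentrations for 7 min. Lysates were run on 10% SDS-PAGE, transferred to PVDF and blocked in 5% milk in TBS-T (pH 7.4), then probed for phospho-ERK1/2. Bands were quantified by densitometry; three independent experiments, mean ± SEM.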

[2] = system: formalin-induced hindpaw licking; assay: Formalin test; assay type: in vivo; conditions: rats, Serodolin 10 mg/kg s.c., morphine 4 mg/kg s.c.
5-HT7R [3] = target: T1, 5-HT7R; assay type: cell-based
In short: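 HEK-293 cells stably expressing h5-HT7R, grown in DMEM with 10% dialyzed FCS and penicillin/streptomycin. Cells were preincubated with a 5-HT7R antagonist (10 µM, 10 min) or the PKA inhibitor H89 before 10 µM ligand. Lysates were read by AlphaScreen SureFire p-ERK1/2 and p-c-SRC kits, or by Western blot with densitometry. Three independent experiments; mean ± SEM.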

thermal nociception = assay: Tail immersion test; assay type: in vivo; conditions: 5 mg/kg s.c.
In short: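 Male mice (8–14 wk; C57BL/6 or 5-HT7R−/− on C57BL/6 background) received test compound 5 mg/kg by tail s.c. injection. Vehicle was 20% DMSO and 5% Tween 80 in PBS. Some groups were also given 5-HT7R antagonist 5 mg/kg i.p. Tail immersion latency in 50 ± 2 °C water was measured 10 min (T0) and 40 min (T30) post-injection.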

[4] = Pharmacokinetic study in plasma and brain; assay type: in vivo; conditions: 5 mg/kg s.c., C57BL/6 mice
5-HT7R [5] = target: T1, 5-HT7R; assay: cAMP accumulation; assay type: cell-based; conditions: ligand alone
[6] = pretreatment, Serodolin 10 µM 7 min, AlphaScreen

T1 sequence (P34969 1-432): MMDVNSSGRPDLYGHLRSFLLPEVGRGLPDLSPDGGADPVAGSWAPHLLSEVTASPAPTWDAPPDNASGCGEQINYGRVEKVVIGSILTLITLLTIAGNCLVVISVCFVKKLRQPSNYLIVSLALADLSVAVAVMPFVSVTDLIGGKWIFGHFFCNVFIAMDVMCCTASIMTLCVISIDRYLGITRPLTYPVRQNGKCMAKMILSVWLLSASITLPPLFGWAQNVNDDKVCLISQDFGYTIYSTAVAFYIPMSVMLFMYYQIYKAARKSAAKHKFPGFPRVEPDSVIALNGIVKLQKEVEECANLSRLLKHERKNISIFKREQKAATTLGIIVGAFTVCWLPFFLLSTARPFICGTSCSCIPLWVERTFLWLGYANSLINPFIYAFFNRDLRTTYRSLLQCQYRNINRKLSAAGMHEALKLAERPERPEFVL

O=C1Nc2cccc3c2C1(CCCCN1CC=C(c2ccccc2)CC1)CCC3 (stereo not shown) [DR4004]
induction of ERK phosphorylation (5-HT7R [1]): none of them were able to induce ERK activation

CN1CC[C@]23c4c5ccc(O)c4O[C@H]2[C@@H](O)C=C[C@H]3[C@H]1C5 [morphine]
inhibitory effect on licking, early phase (vs vehicle-treated group) ([2]; 0 to 5 min, not significant): −57% | inhibition of licking, late phase (vs vehicle-treated group) ([2]; 17 to 27 min): −64%

CC(C)(C)n1nc(-c2ccc(Cl)cc2)c2c(N)ncnc21 [PP2]
block of Serodolin-induced ERK phosphorylation (5-HT7R [3]; [6]): 99% | block of Serodolin-induced c-SRC phosphorylation (5-HT7R [3]; [6]): 100%

Cc1nn(C)c(C)c1-c1cccc(CCN(C)C)c1 [E55888]
antinociceptive effect in 5-HT7R KO mice (thermal nociception): did not exert any antinociceptive effect | induction of ERK phosphorylation (5-HT7R [1]): induce ERK phosphorylation | time after which compound is eliminated / undetectable in plasma and brain [4]: 120 min | maximum of detection in brain ([4]; brain): 1.4 ± 0.2 µg/mL | maximum of detection in plasma ([4]; plasma): 6.1 ± 0.5 µg/mL | effect on cAMP when tested alone (5-HT7R [5]): induced a concentration-dependent accumulation of cAMP | phosphorylation of c-SRC kinase at Tyr416 (5-HT7R [3]; 10 µM, 7 min, Western blot): could not be observed after 5-CT or E55888 stimulation

Nc1ncnc2c1cnn2-c1ccccc1 [PP3]
effect on Serodolin-induced ERK and c-SRC phosphorylation (5-HT7R [3]; pretreatment, AlphaScreen): inactive
